Experimental data as given in PMC5308454 (MedChemComm, 2016).
Where two headings read alike, the source gives them in different places.

Key:
NCI-H460 [1] = details: read-out: GI50 SRB assay NCI-H460; ref [13]; cited from earlier work
DU-145 (prostate) [2] = details: read-out: GI50 SRB assay DU-145; ref [13]; cited from earlier work
SK-OV-3 [3] = details: read-out: GI50 SRB assay SK-OV-3; ref [13]; cited from earlier work
[4] = test system: MCF7-luc-GFP-mCherry breast tumor; assay: Dynamic bioluminescence imaging; format: in vivo, SCID mice; details: for Reduction in bioluminescence as compared to baseline or saline control: 4 h after injection, p<0.05
[5] = test system: MCF7-luc-GFP-mCherry breast tumor; assay: Histological; format: in vivo, SCID mice; details: 120 mg/kg; 48 h post treatment
How it was run: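 The same MCF7-luc-GFP-mCherry tumour-bearing SCID mice were dosed ip at 120 mg/kg, or with saline. After the 48 h BLI session they were sacrificed and the tumours excised. Tumour cross-sections were stained with H&E, and necrotic (pink) regions were scored against viable (purple) regions relative to the saline control.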

tubulin [6] = details: read-out: Inhibition of tubulin polymerization IC50; ref [73]; cited from earlier work
tubulin [7] = assay: Inhibition of tubulin polymerization; format: biochemical; details: read-out: Inhibition of tubulin polymerization IC50; ± SD
NCI-H460 [8] = assay: SRB cytotoxicity assay, NCI-H460; format: cell-based, human; details: read-out: GI50 SRB assay NCI-H460; average of n ≥ 3 independent determinations
DU-145 (prostate) [9] = assay: SRB cytotoxicity assay, DU-145; format: cell-based, human; details: read-out: GI50 SRB assay DU-145; average of n ≥ 3 independent determinations
SK-OV-3 [10] = assay: SRB cytotoxicity assay, SK-OV-3; format: cell-based, human; details: read-out: GI50 SRB assay SK-OV-3; average of n ≥ 3 independent determinations

COc1ccc(/C=C\c2cc(OC)c(OC)c(OC)c2)cc1O [CA4, combretastatin A-4]
GI50 (NCI-H460 [1]): 5 nM
GI50 (DU-145 (prostate) [2]): 6.02 nM
GI50 (SK-OV-3 [3]): 5.06 nM

COc1ccc(/C=C\c2cc(OC)c(OC)c(OC)c2)cc1OP(=O)(O)O [CA4P, Combretastatin A-4P]
Reduction in bioluminescence as compared to baseline or saline control ([4]; 120 mg/kg ip single dose): approximately 80%
Tumor necrosis (H&E) as compared with saline control [5]: much more extensive necrosis
IC50 (tubulin [6]): > 20000 nM

COc1cc(/C2=C/CCCCc3c2ccc(OC)c3OP(=O)([O-])[O-])cc(OC)c1OC.[Na+].[Na+] [Compound 24]
Bioluminescence intensity at 24 and 48 h versus baseline ([4]; 120 mg/kg ip single dose, 24 and 48 h, p<0.005): remained significantly below baseline values
Reduction in bioluminescence as compared to baseline or saline control ([4]; 120 mg/kg ip single dose): approximately 80%
Vascular shutdown evidenced by bioluminescence imaging ([4]; 120 mg/kg, 4 h post administration, effect continued at 24 and 48 h): significant vascular shutdown
Tumor necrosis (H&E) as compared with saline control [5]: much more extensive necrosis

COc1ccc2c(c1O)CCCC=C2c1cc(OC)c(OC)c(OC)c1 [KGP18]
IC50 (tubulin [7]): 1400 nM
GI50 (NCI-H460 [8]): 0.0418 nM
GI50 (DU-145 (prostate) [9]): 0.0249 nM
GI50 (SK-OV-3 [10]): 0.0543 nM
